Data as given in ChEMBL document CHEMBL4680079, “Discovery of a Quinoline-4-carboxamide Derivative with a Novel Mechanism of Action, Multistage Antimalarial Activity, and Potent in Vivo Efficacy” (J Med Chem, 2016).
≈ marks a conversion by molar mass, not a printed value.

Experiments:
[1] = Kinetic aqueous solubility of the compound by laser nephelometry; format: physicochemical; details: read-out: Kinetic_solubility
In short: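 Kinetic solubility measured by laser nephelometry. DMSO serial dilutions diluted into water to give final 100–5 μg/mL at 1.0% DMSO. Read immediately, in triplicate aliquots.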

[2] = tested on: Plasmodium falciparum; test: Antiplasmodial activity against chloroquine-sensitive Plasmodium falciparum 3D7 infected in human red blood cells assessed as growth inhibition by SYBR Green fluorescence assay; format: functional, organism-based, RBC; details: 3D7, Erythrocyte
In short: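 P. falciparum 3D7 grown in 5% human red cells in RPMI 1640 (pH 7.3) with 0.5% Albumax II, hypoxanthine and gentamicin at 37°C under 1% O₂/3% CO₂. Growth measured by SYBR green fluorescence (ex 485/em 528 nm), with mefloquine as assay control. EC50 calculated.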

[3] = tested on: MRC5; test: Antiproliferative activity against human MRC5 cells assessed as reduction in cell viability after 68 hrs by resazurin dye based fluorescence assay; details: MRC5, 68 h
In short: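 MRC-5 fibroblasts plated overnight as monolayers, exposed to compound pre-diluted in MEM for 68 h. Resazurin then added (final 50 μM) for 3 h, fluorescence read at ex 528/em 590 nm. Signal converted to % inhibition against high- and no-inhibition controls. Plates accepted at Z' > 0.5.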

[4] = Protein binding in CD1 mouse plasma measured after 5 hr by UPLC-MS/MS analysis based equilibrium dialysis method; format: ADME, cell-free; details: mouse, 5 h
In short: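 Equilibrium dialysis of female CD1 mouse plasma spiked at 10 μg/mL (12-14 kDa membrane) against isotonic buffer for 5 h at ~37°C with shaking. Unbound fraction taken as the buffer/plasma peak-area ratio by UPLC-MS/MS. n=6 replicates, run in triplicate.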

[5] = Intrinsic clearance in CD1 mouse liver microsomes at 0.5 uM in presence of NADPH incubated upto 30 mins by UPLC-MS/MS analysis; format: ADME, Microsome; details: 0.5 h
In short: (§1)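 Compound at 0.5 μM incubated with female CD1 mouse, male Sprague-Dawley rat or pooled human liver microsomes (0.5 mg/mL, 50 mM potassium phosphate, pH 7.4). Reaction started with excess NADPH. Samples taken at 0-30 min, quenched in acetonitrile, analysed by UPLC-MS/MS. Verapamil used as control, single time course.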

[6] = tested on: Plasmodium falciparum; test: Antiplasmodial activity against late stage (IV/V) Plasmodium falciparum NF54 gametocytes transfected with GFP-LUC assessed as growth inhibition incubated for 72 hrs by mitotracker Red-CMXROS dye based fluorescence microscopic analysis; format: functional, organism-based; details: NF54, 72 h
In short: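 NF54 pfs16-LUC-GFP stage IV–V gametocytes (10% parasitaemia, 0.1% haematocrit) exposed to compound in 0.4% DMSO, three concentrations per log, for 72 h at 37°C under 5% CO2/5% O2/90% N2. MitoTracker Red CM-H2Xros then added for 16 h and viable gametocytes counted by imaging.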

[7] = tested on: Plasmodium berghei; test: Antiplasmodial activity against Plasmodium berghei ANKA infected in NMRI mouse assessed as reduction in parasitemia at 1 mg/kg, po QD for 4 days; format: functional; set-up: scale not given: the % may be the effect or the level left; details: time 4 day
In short: (§2)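 Female NMRI mice (n=3 per group, randomized, not blinded) infected with GFP-transfected P. berghei ANKA. Oral dosing once daily for 4 days in 10% DMSO/40% PEG400/50% water or HPMC suspension vehicle. Parasitaemia measured by flow cytometry on blood collected 96 h after infection. Mice watched for toxicity over 4 h post-dose each day.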

[8] = Intrinsic clearance in Sprague-Dawley rat liver microsomes at 0.5 uM in presence of NADPH incubated upto 30 mins by UPLC-MS/MS analysis; format: ADME, Microsome; details: 0.5 h; in short: as §1
[9] = Permeability of the compound at 10 uM incubated for 5 hrs by UPLC-MS/MS analysis based PAMPA method; format: ADME; details: read-out: permeability
In short: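 PAMPA run on a lipid-oil-lipid tri-layer filter at pH 7.4. Compound at 10 μM in PBS (DMSO ≤5%) in donor wells, PBS in acceptor wells, kept 5 h at room temperature. Both compartments quantified by UPLC-MS/MS. Data accepted only when recovery exceeded 70%.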

[10] = tested on: Plasmodium berghei; test: Antiplasmodial activity against Plasmodium berghei ANKA infected in NMRI mouse assessed as survival days at 1 mg/kg, po QD for 4 days; format: functional; details: time 4 day
[11] = Intrinsic clearance in human liver microsomes at 0.5 uM in presence of NADPH incubated upto 30 mins by UPLC-MS/MS analysis; format: ADME, Microsome; details: 0.5 h; in short: as §1
[12] = tested on: HepG2; test: Antiproliferative activity against human HepG2 cells assessed as reduction in cell viability; format: cell-based
[13] = tested on: Plasmodium berghei; test: Antiplasmodial activity against Plasmodium berghei ANKA infected in NMRI mouse assessed as reduction in parasitemia at 30 mg/kg, po QD for 4 days; format: functional; set-up: scale not given: the % may be the effect or the level left; details: time 4 day; in short: as §2
[14] = tested on: Plasmodium berghei; test: Antiplasmodial activity against Plasmodium berghei ANKA infected in NMRI mouse assessed as reduction in parasitemia at 10 mg/kg, po QD for 4 days; format: functional; set-up: scale not given: the % may be the effect or the level left; details: time 4 day; in short: as §2
[15] = tested on: Plasmodium berghei; test: Antiplasmodial activity against Plasmodium berghei ANKA infected in NMRI mouse assessed as survival days at 30 mg/kg, po QD for 4 days; format: functional; details: time 4 day
[16] = Oral bioavailability in NMRI mouse at 10 mg/kg administered via gavage by UPLC-MS/MS analysis; format: ADME, organism-based; details: in vivo
In short: (§3)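 Female NMRI mice (n=3) dosed by oral gavage as a solution at 10 mg free base/kg (10 mL/kg; vehicle 5 or 10% DMSO, 40% PEG400). Blood levels measured by UPLC-MS/MS. Parameters derived from the blood concentration-time curve.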

[17] = Half-life in NMRI mouse at 3 mg/kg, iv administered as bolus dose by UPLC-MS/MS analysis; format: ADME, organism-based; details: in vivo
In short: (§4)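 Intravenous bolus solution, 3 mg free base/kg (5 mL/kg; 10% DMSO, 90% saline), given to female NMRI mice (n=3). Compound level in blood determined by UPLC-MS/MS. PK parameters derived from the blood concentration-time curve.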

[18] = tested on: Plasmodium berghei; test: Antiplasmodial activity against Plasmodium berghei ANKA infected in NMRI mouse assessed as survival days at 3 mg/kg, po QD for 4 days; format: functional; details: time 4 day
[19] = tested on: Plasmodium berghei; test: Antiplasmodial activity against Plasmodium berghei ANKA infected in NMRI mouse assessed as survival days at 10 mg/kg, po QD for 4 days; format: functional; details: time 4 day
[20] = Volume of distribution at steady state in NMRI mouse at 3 mg/kg, iv administered as bolus dose by UPLC-MS/MS analysis; format: ADME, organism-based; details: in vivo, read-out: Vdss; in short: as §4
[21] = biological target: Voltage-gated inwardly rectifying potassium channel KCNH2 (Homo sapiens, UniProt Q12809); test: Inhibition of human ERG by IonWorks patch-clamp electrophysiology method
In short: (§5)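 hERG K⁺ channel inhibition measured by IonWorks patch-clamp electrophysiology. Eight-point concentration-response curves made from 3-fold serial dilutions down from the maximum final assay concentration. Each curve generated on 2 occasions.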

[22] = tested on: Plasmodium yoelii; test: Antiplasmodial activity against Plasmodium yoelli liver stage forms; format: functional, organism-based
[23] = Clearance in NMRI mouse blood at 3 mg/kg, iv administered as bolus dose by UPLC-MS/MS analysis; format: ADME, organism-based; in short: as §4
[24] = tested on: Plasmodium berghei; test: Antiplasmodial activity against GFP-transfected Plasmodium berghei ANKA infected in NMRI mouse assessed as reduction in parasitemia by measuring effective dose administered once daily oral dose for 4 days; format: functional; details: 96 h, time 4 day; in short: as §2
[25] = tested on: Plasmodium berghei; test: Antiplasmodial activity against Plasmodium berghei infected in NMRI mouse assessed as reduction in parasitemia at 3 mg/kg, po QD for 4 days; format: functional; set-up: scale not given: the % may be the effect or the level left; details: time 4 day; in short: as §2
[26] = Cmax in NMRI mouse at 10 mg/kg, po administered as gavage by UPLC-MS/MS analysis; format: ADME, organism-based; set-up: route oral, dose 10 mg/kg; details: in vivo; in short: as §3
[27] = tested on: Plasmodium berghei; test: Antiplasmodial activity against Plasmodium berghei ookinete form assessed as growth inhibition incubated for 22 hrs by GFP-based fluorescence microscopic analysis; format: functional, organism-based
[28] = Tmax in NMRI mouse at 10 mg/kg, po administered as gavage by UPLC-MS/MS analysis; format: ADME, organism-based; details: in vivo; in short: as §3
[29] = AUC in NMRI mouse at 10 mg/kg, po administered as gavage by UPLC-MS/MS analysis; format: ADME, organism-based; set-up: dose 10 mg/kg; details: in vivo; in short: as §3
[30] = Toxicity in NMRI mouse assessed as maximum tolerated dose administered twice a day for 4 days; details: in vivo, time 4 day
[31] = biological target: hERG (KCNH2) (Homo sapiens, UniProt Q12809); test: Inhibition of human ERG at 11 uM by IonWorks patch-clamp electrophysiology method relative to control; in short: as §5
Chain of hERG (KCNH2) (Q12809 whole entry): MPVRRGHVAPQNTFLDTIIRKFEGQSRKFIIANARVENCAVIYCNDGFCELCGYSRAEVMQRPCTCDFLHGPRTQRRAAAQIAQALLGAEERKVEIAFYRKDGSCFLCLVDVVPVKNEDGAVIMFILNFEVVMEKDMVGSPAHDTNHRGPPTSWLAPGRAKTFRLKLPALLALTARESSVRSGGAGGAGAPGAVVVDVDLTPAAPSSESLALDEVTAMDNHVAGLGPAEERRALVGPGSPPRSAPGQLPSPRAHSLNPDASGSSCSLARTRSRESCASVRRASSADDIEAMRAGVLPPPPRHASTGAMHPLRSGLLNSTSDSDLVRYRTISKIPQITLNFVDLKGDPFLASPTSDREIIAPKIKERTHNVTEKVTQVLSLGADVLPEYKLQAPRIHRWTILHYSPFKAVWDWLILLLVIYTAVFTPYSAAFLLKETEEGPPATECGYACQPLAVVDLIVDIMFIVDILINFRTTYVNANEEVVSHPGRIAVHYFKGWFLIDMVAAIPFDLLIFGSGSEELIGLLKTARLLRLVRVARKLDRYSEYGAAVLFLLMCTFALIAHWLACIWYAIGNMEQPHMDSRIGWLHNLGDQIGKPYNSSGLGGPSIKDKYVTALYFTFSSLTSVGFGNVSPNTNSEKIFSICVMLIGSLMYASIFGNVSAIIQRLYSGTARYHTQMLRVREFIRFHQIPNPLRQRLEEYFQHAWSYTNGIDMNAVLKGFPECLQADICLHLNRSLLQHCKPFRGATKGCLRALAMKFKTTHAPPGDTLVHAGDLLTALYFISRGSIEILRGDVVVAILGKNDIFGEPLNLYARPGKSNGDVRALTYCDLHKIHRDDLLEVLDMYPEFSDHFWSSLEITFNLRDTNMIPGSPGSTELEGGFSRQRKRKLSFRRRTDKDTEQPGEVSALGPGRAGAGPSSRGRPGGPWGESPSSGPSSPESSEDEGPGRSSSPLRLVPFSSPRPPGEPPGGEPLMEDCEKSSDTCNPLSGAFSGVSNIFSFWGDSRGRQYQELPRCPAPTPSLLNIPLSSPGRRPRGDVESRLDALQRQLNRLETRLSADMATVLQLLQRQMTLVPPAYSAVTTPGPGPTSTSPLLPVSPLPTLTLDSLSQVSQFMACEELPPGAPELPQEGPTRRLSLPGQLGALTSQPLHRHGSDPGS

Chain of Voltage-gated inwardly rectifying potassium channel KCNH2 (Q12809 whole entry): as above

Compound | solubility kinetic [1] [µM] | EC50 [2] [nM] | EC50 [3] [nM] | CLH [5] [mL/min/g] | EC50 [6] [nM] | Activity [7] [%] | Papp at 5 h, 10 µM [9] [×10⁻⁶ cm/s] | further results
O=C(NCCN1CCCC1)c1cc(-c2ccc(CN3CCOCC3)cc2Cl)nc2ccc(F)cc12 | > 201 | 3 | > 50000 | 0.5 |  |  |  | PPB [4]: 56%
COc1cc(C)c2c(Oc3cccc(C(F)(F)F)c3)c(OC)cc(NC(C)CCCN)c2n1 (stereo not drawn) [TAFENOQUINE] |  |  |  |  | 5250 |  |  | 
O=C(NCCN1CCCC1)c1cc(-c2ccc(CN3CCS(=O)(=O)CC3)cc2)nc2ccc(F)cc12 | 171 (≈ 87.3 µg/mL) | 0.6 | 41000 | < 0.5 |  | 99 | 1.4 | CLH [8]: 0.8 mL/min/g; Survival [10]: 7 days
O=C(NCCN1CCCC1)c1cc(-c2ccc(CN3CCOCC3)c(F)c2)nc2ccc(F)cc12 | > 208 | 0.6 | 19000 | 1 |  | 99.8 | 6.3 | Survival [10]: 11 days
O=C(NCCN1CCCC1)c1cc(-c2ccc(CN3CCCC3=O)cc2)nc2ccc(F)cc12 | > 217 | 7 |  | 2 |  | <40 | 4.9 | CLH [11]: 2 mL/min/g; CLH [8]: 0.6 mL/min/g
O=C(NCCNC1CC1)c1cc(-c2ccc(CN3CCOCC3)cc2)nc2ccc(F)cc12 |  | 2 |  | 2 |  |  | 4.9 | EC50 [12]: > 50000 nM
O=C(NCCN1CCCC1)c1cc(NCCCCN2CCOCC2)nc2ccc(Cl)cc12 | 217 (≈ 99.8 µg/mL) | 4 | 13000 | 2 | 104 | 48 | 0.2 | Activity [13]: 99.8%; Activity [14]: 99.7%; Survival [15]: 22 days; bioavailability [16]: 16%; half-life [17]: 12.5 h; CLH [11]: < 1 mL/min/g; Survival [18]: 9 days; Survival [19]: 15 days; Vd [20]: 3.5 L/kg; IC50 [21]: > 11000 nM; EC50 [22]: 18 nM; clearance [23]: 4 mL/min/kg; ED90 [24]: 2.6 mg/kg; Activity [25]: 96%; Cmax [26]: 579 ng/mL; Survival [10]: 6 days; EC50 [27]: 5 nM; Tmax [28]: 2 h; AUC [29]: 2940 ng·h/mL
CN(CCN1CCCC1)C(=O)c1cc(-c2ccc(CN3CCOCC3)cc2)nc2ccc(F)cc12 | > 210 | 87 |  | < 0.5 |  |  | 13.7 | EC50 [12]: > 50000 nM
O=C(NCCN1CCCC1)c1cc(-c2ccc(S(=O)(=O)N3CCOCC3)cc2)nc2ccc(F)cc12 | 109 (≈ 55.9 µg/mL) | 4 | 21000 | 1.9 | 152 |  | 2.9 | IC50 [21]: 11000 nM; PPB [4]: 75%; EC50 [27]: 15 nM
C[C@@H]1CC[C@H]2[C@@H](C)C(=O)O[C@@H]3O[C@@]4(C)CC[C@@H]1[C@]32OO4 [ARTEMISININ] |  |  |  |  | 0.8 |  |  | 
O=C(NCCN1CCCC1)c1cc(NCCCN2CCOCC2)nc2ccc(F)cc12 | 230 (≈ 98.8 µg/mL) | 70 | 41000 | 0.8 |  |  | 0.23 | Activity [13]: 93%; Survival [15]: 7 days; bioavailability [16]: 15%; half-life [17]: 3.2 h; CLH [11]: < 0.5 mL/min/g; MTD at 96 h [30]: 300 mg/kg; CLH [8]: < 0.5 mL/min/g; Vd [20]: 3 L/kg; inhibition at 11 µM [31]: 16%; IC50 [21]: > 11000 nM; PPB [4]: 59%; clearance [23]: 14 mL/min/kg; Cmax [26]: 315 ng/mL; Tmax [28]: 2 h; AUC [29]: 1550 ng·h/mL
COc1ccc2nc3cc(Cl)ccc3c(Nc3cc(CN4CCCC4)c(O)c(CN4CCCC4)c3)c2n1 [PYRONARIDINE] |  |  |  |  | 3110 |  |  | 
O=C(NCCN1CCC1)c1cc(-c2ccc(CN3CCOCC3)cc2)nc2ccc(F)cc12 | 71 (≈ 31.8 µg/mL) | 4 |  | 0.5 |  |  | 7.5 | Activity [14]: 99.1%; Survival [18]: 9.3 days; Survival [19]: 20.3 days; EC50 [12]: 41000 nM; Activity [25]: 99.2%
